CSC inhib = blocks cancer stem cells; inhibition, % at 7.5 µM; cancer stem cell-like cells viability, luminescence; 300,000 compounds, 1.1% hits; AID 2717; in the data active means inhibition above about 75%; inconclusive means no clear call, values can overlap the other calls; tested in HMLE shEcad cells
Beta cell apopt = blocks beta cell apoptosis | INS-1E cytokine-induced death, ATP luminescence, 48 h; percent of positive-control rescue, neutral wells zero | protection from apoptosis, % (concentration not given with the values) | 300,000 compounds, 0.8% hits;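 active means Every replicate reaches about 75%, or at least half do and their mean reaches it too, limit read from the data; inconclusive means At least half of replicates reach the limit but their mean does not; inactive means Under half of replicates reach the limit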;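 further: 0% = cytokine-treated negative control wells and 100% = positive control rescue; higher means more ATP so stronger rescue from cytokine killing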
L major viab = reduces viability of Leishmania major promastigotes | AID 1063 | 200,000 compounds, 9% hits | inhibition, % at 10 µM | resazurin fluorescence viability; in the data active means inhibition above about 50%;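 further: promastigotes grown with compound for 44 hours at 28 °C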
T cruzi inh = T. cruzi replication inhibition; inhibition, % (test concentration not listed); AID 1885; T. cruzi beta-gal in NIH3T3, luminescence, 90 h; 300,000 compounds, 1.4% hits;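 active means mean inhibition across valid replicates above about 55%, limit read from the data; inconclusive means mean below that limit but half or more replicates reach it; inactive means mean below it, under half of replicates reach it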;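 further: signal also drops with host cell toxicity which is not excluded here; 0% = plate median of DMSO wells and 100% = zero luminescence signal; higher percent means less beta-gal luminescence so fewer parasites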
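Read-out: Parasite load inhibition, % | Test system: Mouse NIH/3T3 fibroblasts infected with β-gal-expressing T. cruzi Tulahuen C4 | Amount: 5,000 cells/well | Medium: DMEM, 2% fetal bovine serum | Signal: GalScreen β-gal luminescence, detergent lysis, 60 min | Timing: 3 h attach, ≥90 h co-culture | Also added: Tulahuen C4 trypomastigotes, 5000/well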
Mdm2-MdmX inh = human Mdm2/MdmX binding inhibition; O15151+Q00987; SaOS-2 split-luciferase Mdm2/MdmX complementation, luminescence; inhibition, % at 8 µM; 330,000 compounds, 3% hits; AID 485346;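 active means inhibition of at least 50% at 8 µM in the primary screen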
Target sequence (O15151 whole entry, looked up): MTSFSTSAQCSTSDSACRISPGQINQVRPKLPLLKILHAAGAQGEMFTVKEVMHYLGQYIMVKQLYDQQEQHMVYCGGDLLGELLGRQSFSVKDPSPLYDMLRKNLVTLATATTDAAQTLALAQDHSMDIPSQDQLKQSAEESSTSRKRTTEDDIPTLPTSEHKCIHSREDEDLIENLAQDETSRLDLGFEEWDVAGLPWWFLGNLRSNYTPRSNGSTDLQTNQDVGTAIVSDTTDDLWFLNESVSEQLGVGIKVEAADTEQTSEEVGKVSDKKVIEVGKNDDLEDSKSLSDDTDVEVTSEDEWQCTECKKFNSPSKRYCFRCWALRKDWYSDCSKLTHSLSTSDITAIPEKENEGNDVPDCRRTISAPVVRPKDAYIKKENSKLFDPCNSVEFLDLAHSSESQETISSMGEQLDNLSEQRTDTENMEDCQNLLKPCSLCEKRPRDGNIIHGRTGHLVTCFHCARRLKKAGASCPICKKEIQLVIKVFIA
Target sequence (Q00987 whole entry, looked up): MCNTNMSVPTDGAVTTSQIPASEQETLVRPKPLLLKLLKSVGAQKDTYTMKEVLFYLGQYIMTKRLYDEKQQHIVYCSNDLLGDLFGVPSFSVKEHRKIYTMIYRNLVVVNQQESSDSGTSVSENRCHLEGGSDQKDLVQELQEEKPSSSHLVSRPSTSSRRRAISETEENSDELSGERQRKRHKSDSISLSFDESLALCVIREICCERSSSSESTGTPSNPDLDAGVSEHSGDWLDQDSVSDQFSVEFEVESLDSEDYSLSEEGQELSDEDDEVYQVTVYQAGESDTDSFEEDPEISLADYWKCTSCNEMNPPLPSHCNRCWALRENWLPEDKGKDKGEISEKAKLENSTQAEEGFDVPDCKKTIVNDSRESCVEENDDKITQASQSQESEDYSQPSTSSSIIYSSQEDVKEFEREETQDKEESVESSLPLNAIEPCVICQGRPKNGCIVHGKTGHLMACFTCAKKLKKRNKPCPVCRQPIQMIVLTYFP
SKKanGAS inh = SKKanGAS growth inhibition; S. pyogenes SKKanGAS, kanamycin growth, BacTiter-Glo, 6 h; inhibition, % at 7.5 µM; 300,000 compounds, 1.3% hits; AID 1662;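 active means mean replicate score, as percent of positive control median, at least 50; inconclusive means mean below 50 but one replicate at or above 50; inactive means mean and every replicate below 50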;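 further: strain carries kanamycin resistance gene driven by streptokinase promoter and grows in 40 µg/ml kanamycin; loss of luminescence reflects streptokinase promoter inhibition or plain growth inhibition; 0% = median of DMSO wells and 100% = positive control at its reference dose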
Numbers without * were called inactive; ? = inconclusive; . = not tested or not shown. Only some compounds are listed: those with a hit (about 9.4% of all), similar ones and a draw of the others.

SMILES | CSC inhib | Beta cell apopt | L major viab | T cruzi inh | Mdm2-MdmX inh | SKKanGAS inh
O=C(NCc1ccc2c(c1)OCO2)c1ccc(N2CCCCCC2)c([N+](=O)[O-])c1 | 30 | 3 | 14 | 59* | 10 | 10
CCOC(=O)c1cnc(-n2nc(C)cc2C)nc1NNc1cc(-c2ccccc2)nc(C)n1 | . | . | 100* | 49 | 45 | 103*
CC(=O)c1ccc(S(=O)(=O)N(CC(=O)NC2CC2)Cc2ccc(F)cc2)cc1 | . | . | . | . | 18 | .
Cc1ccc(NC(=O)[C@H](C)NC(=O)C2CCN(C(=O)[C@@H](N)C(C)C)CC2)cc1 | -17 | -6 | . | 2 | -13 | 0
CCOC(=O)C1CCCN(Cc2ccc(OCc3ccccc3)cc2)C1 (stereo unspecified) | 12 | -4 | . | 62* | 20 | 2
O=C(C[n+]1cc(-c2ccccc2)n2c1CCCCC2)c1ccc(Cl)cc1 | 3 | 4 | 70* | 38 | 8 | -10
Cc1cccc(N)c1-c1c(C)cccc1N | -2 | -1 | 1 | -12 | 26 | 5
COc1ccccc1NS(=O)(=O)c1ccc(O)c(C(=O)OCC(=O)N2c3ccccc3CC2C)c1 (stereo unspecified) | 9 | -6 | -2 | 8 | -5 | -5
COC(=O)c1ccc(NC(=O)CN2CCN(c3ccc(Cl)cc3)CC2)cc1 | . | 1 | -4 | 10 | -11 | 6
Cc1cccc(/C=N\NC(=O)c2ccc(Cl)cc2)c1O | -13 | 96* | 72* | 64* | 30 | 93*
Cn1c(SCC(=O)NC2CCCCC2)nnc1-c1cccnc1 | . | 1 | . | 3 | 11 | -16
CC(/C=N/NC(=O)c1cc(-c2ccccc2)nc2ccccc12)=C\c1ccco1 | -18 | 22 | 98* | -37 | 42 | 5
CC(=O)C1=C(C)NC(SCC(=O)c2ccc(F)cc2)=C(C#N)C1c1ccco1 (stereo unspecified) | -6 | -4 | 6 | 20 | 35 | 7
Fc1ccccc1CNc1nc(-c2cccnc2)nc2ccccc12 | 9 | 43 | . | 36 | 1 | -2
CC(C)CCn1nnnc1C(c1ccc(F)cc1)N1CCN(C(=O)c2ccco2)CC1 (stereo unspecified) | -2 | -2 | 55* | -11 | 7 | 2
O=C(NN(c1ccccc1)c1ccccc1)c1ccc([N+](=O)[O-])o1 | -3 | 3 | 85* | 64* | 18 | 23
CC(C)n1nc(C(=O)Oc2cccc(Cl)c2Cl)c2ccccc2c1=O | 0 | -1 | -3 | -10 | 24 | -4
O=C1OCCN1C(=O)[C@H]1[C@H](c2ccc(Cl)cc2)C(c2ccccc2)=NN1c1ccccc1 | . | . | . | . | 5 | .
CC(C)(C)NC(=O)CSc1ncnc2c1nnn2Cc1ccccc1Cl | 15 | -14 | 57* | 29 | -12 | -4
Cc1cc(C)c2c(=O)n(CC(=O)N3CCC(N4CCCCC4)CC3)sc2n1 | -7 | -2 | 4 | -9 | -9 | 1
O=C(COc1ccccc1[N+](=O)[O-])c1ccccc1 | 0 | -14 | 99* | -49 | 21 | -11
O=C(NCc1cccnc1)c1cc(Sc2ccccc2Cl)nc2ccccc12 | 11 | -1 | 78* | 4 | 7 | -3
C/C(Cn1nnc([N+](=O)[O-])n1)=N\NC(=O)c1ccncc1 | -18 | -3 | 8 | 57* | 9 | 10
COc1ccc2ccccc2c1/C=N/O | -7 | . | 10 | -4 | 18 | 24
O=S(=O)(c1ccc2nc(SCc3ccc(Cl)cc3)[nH]c2c1)N1CCOCC1 | -6 | -4 | 81* | -7 | 18 | -46
SMILES | CSC inhib | Beta cell apopt | L major viab | T cruzi inh | Mdm2-MdmX inh | SKKanGAS inh
Cc1ccsc1/C=N/N1CCN(c2ccccc2)CC1 | -4 | 1 | 53* | -3 | -22 | -4
Cc1ccc(NC(=O)CN(C)CC(=O)Nc2cccc(F)c2)cc1S(=O)(=O)N1CCCCCC1 | 15 | -5 | 21 | 40 | 29 | 7
O=[N+]([O-])c1ccc(S(=O)(=O)NCC(c2cccnc2)N2CCc3ccccc32)cc1 (stereo unspecified) | 1 | . | . | 70* | 8 | 8
COC(=O)CCCNC(=O)c1ccccn1 | -5 | -6 | -5 | -7 | 0 | -4
CCOC(=O)C1=C(C)N=c2s/c(=C\c3ccc(OC(C)=O)cc3)c(=O)n2C1/C=C/c1ccccc1 (stereo unspecified) | 9 | -2 | 100* | -6 | 32 | 4
CCCCN1/C(=C/c2cccc[n+]2C)Sc2cc(NC(C)=O)ccc21 | -11 | 25 | . | 13 | 10 | 0
Nc1nnc(SCC(=O)NC2CCCCCC2)s1 | 0 | -12 | . | 0 | -5 | -4
COCCn1c(C)cc(C(=O)CSc2nc3nc(C)cc(C)n3n2)c1C | 6 | 0 | 62* | 2 | 16 | 3
COc1ccc2nc(N=Nc3c(O)ccc4ccccc34)sc2c1 | . | . | 99* | 0 | . | 2
Cc1ccccc1NC(=O)c1ccccc1NC(=O)c1cccs1 | . | 3 | . | 10 | 16 | 1
Cc1cccc2cc(CN(Cc3ccco3)C(c3nnnn3CCc3ccccc3)C(C)C)c(=O)[nH]c12 (stereo unspecified) | 37 | 10 | 87* | 42 | 25 | 25
O=C(CCCc1ccccc1)Nc1nccs1 | -2 | 3 | . | 3 | -1 | 0
Cc1cc2nc(CS(=O)(=O)c3ccccc3)cc(=O)n2[nH]1 | -10 | -4 | -1 | -9 | -14 | -1
CCN(CC(=O)NCc1ccc(Cl)cc1)C(=O)C(C)Sc1ccccc1 (stereo unspecified) | -4 | -3 | . | 5 | 4 | 1
COC(=O)c1cc(C(=O)OCC(=O)N2CCCCC2)cc([N+](=O)[O-])c1 | -19 | 1 | . | . | 2 | .
CC(=O)OCc1c(C)cc(C)c(/C=C(/C#N)C(N)=O)c1C | 8 | -5 | -2 | -13 | 6 | 15
COc1cc(CNc2ncnc3c2[nH]c2ccc(C)cc23)cc(OC)c1 | 7 | 8 | . | 26 | 31 | 7
Cc1cc(C(=O)COC(=O)COc2ccccc2C#N)c(C)n1CC1CCCO1 (stereo unspecified) | . | -3 | . | . | -7 | .
O=C1NC(=Nc2ccccc2Cl)S/C1=C\c1ccc(C(=O)O)cc1 | -4 | -5 | . | 3 | 1 | 9
NC(=O)N/N=C/c1ccccc1OCC(=O)NCc1ccccc1 | -4 | -4 | -5 | 10 | 18 | -11
COCCN1CSC(=S)N(Cc2ccco2)C1 | 1 | -6 | 85* | . | 6 | 1
